# Tests used:
# Calf thymus DNA = assay: Binding affinity to calf thymus duplex-form DNA assessed as cleavage of pBR322 after 16 hrs by restriction endonuclease digestion assay in presence of BamHI; assay type: nucleic-acid assay; details: Bos taurus
# In short: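 pBR322 DNA (500 ng) preincubated with compound (5–30 μM) 16 h at 37 °C, then digested with BamHI (20 U) 1 h at 37 °C. Products run on 1% agarose in Tris–acetate EDTA, 80 V, 2 h. Read-out was ethidium bromide staining under UV, with an undigested and a fully digested control.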
# A-375 [1] = assay: Cell cycle arrest in human A375 cells assessed as accumulation at G0 phase at 2 uM after 24 hrs using propidium iodide staining by flow cytometry; assay type: functional
# In short: (§1)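 A375 cells (5×10^5) grown 24 h, then exposed to compound 24 h (DMSO control). Trypsin–EDTA harvest, fixed in ice-cold 70% ethanol at 4 °C 30 min, RNase A 37 °C 30 min, propidium iodide staining. DNA content measured by flow cytometry on 20,000 events, gated as sub-G1/G0, G1, S and G2/M.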
# A-375 [2] = assay: Cell cycle arrest in human A375 cells assessed as accumulation at G1 phase at 2 uM after 24 hrs using propidium iodide staining by flow cytometry; assay type: functional; in short: as §1
# A-375 [3] = assay: Cell cycle arrest in human A375 cells assessed as accumulation at S phase at 2 uM after 24 hrs using propidium iodide staining by flow cytometry; assay type: functional; in short: as §1
# A-375 [4] = assay: Cell cycle arrest in human A375 cells assessed as accumulation at G2/M phase at 2 uM after 24 hrs using propidium iodide staining by flow cytometry; assay type: functional; in short: as §1
# A-375 [5] = assay: Cell cycle arrest in human A375 cells assessed as accumulation at G0/G1 phase at 2 uM after 24 hrs using propidium iodide staining by flow cytometry; assay type: functional; in short: as §1
# A-375 [6] = assay: Cell cycle arrest in human A375 cells assessed as accumulation at G0 phase at 0.5 uM after 24 hrs using propidium iodide staining by flow cytometry; assay type: functional; in short: as §1
# A-375 [7] = assay: Cell cycle arrest in human A375 cells assessed as accumulation at G1 phase at 0.5 uM after 24 hrs using propidium iodide staining by flow cytometry; assay type: functional; in short: as §1
# A-375 [8] = assay: Cell cycle arrest in human A375 cells assessed as accumulation at S phase at 0.5 uM after 24 hrs using propidium iodide staining by flow cytometry; assay type: functional; in short: as §1
# A-375 [9] = assay: Cell cycle arrest in human A375 cells assessed as accumulation at G2/M phase at 0.5 uM after 24 hrs using propidium iodide staining by flow cytometry; assay type: functional; in short: as §1
# A-375 [10] = assay: Cell cycle arrest in human A375 cells assessed as accumulation at G0/G1 phase at 0.5 uM after 24 hrs using propidium iodide staining by flow cytometry; assay type: functional; in short: as §1
# A-375 [11] = assay: Cell cycle arrest in human A375 cells assessed as accumulation at G0 phase at 1 uM after 24 hrs using propidium iodide staining by flow cytometry; assay type: functional; in short: as §1
# A-375 [12] = assay: Cell cycle arrest in human A375 cells assessed as accumulation at G1 phase at 1 uM after 24 hrs using propidium iodide staining by flow cytometry; assay type: functional; in short: as §1
# A-375 [13] = assay: Cell cycle arrest in human A375 cells assessed as accumulation at S phase at 1 uM after 24 hrs using propidium iodide staining by flow cytometry; assay type: functional; in short: as §1
# A-375 [14] = assay: Cell cycle arrest in human A375 cells assessed as accumulation at G2/M phase at 1 uM after 24 hrs using propidium iodide staining by flow cytometry; assay type: functional; in short: as §1
# A-375 [15] = assay: Cell cycle arrest in human A375 cells assessed as accumulation at G0/G1 phase at 1 uM after 24 hrs using propidium iodide staining by flow cytometry; assay type: functional; in short: as §1
# A-375 [16] = assay: Cell cycle arrest in human A375 cells assessed as accumulation at sub-G0 phase at 0.5 uM after 24 hrs using propidium iodide staining by flow cytometry; assay type: functional; in short: as §1
# A-375 [17] = assay: Cell cycle arrest in human A375 cells assessed as accumulation at sub-G0 phase at 1 uM after 24 hrs using propidium iodide staining by flow cytometry; assay type: functional; in short: as §1
# A-375 [18] = assay: Cell cycle arrest in human A375 cells assessed as accumulation at sub-G0 phase at 2 uM after 24 hrs using propidium iodide staining by flow cytometry; assay type: functional; in short: as §1
compound,measurement,setting,value
COc1cc2c(cc1O)N=C[C@@H]1CCCN1C2=O,Activity,Calf thymus DNA,Dose-dependent effect
same,Activity,A-375 [1],10.7%
same,Activity,A-375 [2],67.23%
same,Activity,A-375 [3],13.54%
same,Activity,A-375 [4],8.53%
same,Activity,A-375 [5],77.93%
same,Activity,A-375 [6],3.73%
same,Activity,A-375 [7],79.42%
same,Activity,A-375 [8],79.42%
same,Activity,A-375 [9],6.45%
same,Activity,A-375 [10],83.15%
same,Activity,A-375 [11],14.41%
same,Activity,A-375 [12],74.22%
same,Activity,A-375 [13],5.03%
same,Activity,A-375 [14],6.34%
same,Activity,A-375 [15],88.63%
same,Activity,A-375 [16],2.23%
same,Activity,A-375 [17],14.41%
same,Activity,A-375 [18],26.75%

# Reference: ChEMBL document CHEMBL1177643, “Synthesis, DNA-binding ability and anticancer activity of benzothiazole/benzoxazole-pyrrolo[2,1-c][1,4]benzodiazepine conjugates” (Bioorg Med Chem, 2010)
